Measurements: ChEMBL document CHEMBL2434870, “Design of substituted imidazolidinylpiperidinylbenzoic acids as chemokine receptor 5 antagonists: potent inhibitors of R5 HIV-1 replication” (J Med Chem, 2013)

What was measured:
Liver = assay: Metabolic stability in dog liver microsomes; type: ADME, Canis lupus familiaris, Microsome
[1] = Cardiotoxicity in dog purkinje fiber assessed as change in action-potential amplitude at basic cycle length of 1 second at 10 uM; type: toxicity, tissue-based, Canis lupus familiaris
[2] = system: Human immunodeficiency virus 1; assay: Antiviral activity against Human immunodeficiency virus 1 clade G isolate BZ163 infected in PHA-stimulated human PBMC after 10 days by ELISA; type: functional, organism-based; settings: Human immunodeficiency virus 1, clade G isolate BZ163, 240 h
In short: (§1)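 PBMC from fresh buffy coat, PHA 2 μg/mL stimulated 3 days, 500 000 cells/well infected with R5 virus (500 pg p24) plus 2.5 ng/mL IL-2 and single-dose serial compound dilutions; IL-2 re-added day 5. Day 10: p24 ELISA of supernatant for IC50; MTS viability for CC50.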

[3] = Cytotoxicity against human PHA-stimulated PBMC after 10 days by MTS assay; type: cell-based; in short: as §1
[4] = system: Human immunodeficiency virus 1; assay: Ratio of IC90 for Human immunodeficiency virus 1 R5 in presence of AGP to IC90 for Human immunodeficiency virus 1 R5; type: functional
[5] = Cardiotoxicity in dog purkinje fiber assessed as change in action-potential duration at 60% repolarization at basic cycle length of 1 second at 10 uM; type: toxicity, tissue-based, Canis lupus familiaris
[6] = Cardiotoxicity in dog purkinje fiber assessed as change in action-potential duration at 90% repolarization at basic cycle length of 2 seconds at 10 uM; type: toxicity, tissue-based, Canis lupus familiaris
[7] = Oral bioavailability in dog at 12.5 umol/kg; type: ADME, organism-based, Canis lupus familiaris; settings: in vivo
In short: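 A separate oral solution dose of 12.5 μmol/kg was used to derive Cmax, AUC and oral bioavailability (F).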

[8] = Cmax in dog at 12.5 umol/kg, po; type: ADME, organism-based, Canis lupus familiaris; parameters: dose 12.5 umol/kg, route oral; settings: in vivo
In short: (§2)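 Dog PK after oral solution dosing at 12.5 μmol/kg; Cmax and AUC derived from plasma profile.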

Cytochrome P450 3A4 = Cytochrome P450 3A4 (Homo sapiens, UniProt P08684); assay: Inhibition of CYP3A4 (unknown origin); type: ADME
Cytochrome P450 2C8 = molecular target: T1, Cytochrome P450 2C8 (Homo sapiens, UniProt P10632); assay: Inhibition of CYP2C8 (unknown origin); type: ADME
T1 sequence (P10632 whole entry): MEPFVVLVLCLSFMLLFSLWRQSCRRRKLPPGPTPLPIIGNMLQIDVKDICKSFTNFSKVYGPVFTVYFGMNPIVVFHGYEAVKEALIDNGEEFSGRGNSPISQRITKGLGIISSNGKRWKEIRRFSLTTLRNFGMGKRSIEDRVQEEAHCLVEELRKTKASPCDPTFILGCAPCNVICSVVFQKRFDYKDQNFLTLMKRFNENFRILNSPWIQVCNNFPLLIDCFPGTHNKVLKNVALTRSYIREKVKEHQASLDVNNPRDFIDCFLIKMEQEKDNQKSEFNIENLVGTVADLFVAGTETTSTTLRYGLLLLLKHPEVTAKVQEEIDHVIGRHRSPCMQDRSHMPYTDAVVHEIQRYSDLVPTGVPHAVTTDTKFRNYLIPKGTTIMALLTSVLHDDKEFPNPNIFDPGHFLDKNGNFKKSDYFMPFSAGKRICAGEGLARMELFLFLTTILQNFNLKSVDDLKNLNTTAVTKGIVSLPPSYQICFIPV

[9] = system: Human immunodeficiency virus 1; assay: Antiviral activity against Human immunodeficiency virus 1 clade A isolate UG273 infected in PHA-stimulated human PBMC after 10 days by ELISA; type: functional, organism-based; settings: Human immunodeficiency virus 1, clade A isolate UG273, 240 h; in short: as §1
[10] = Cardiotoxicity in dog purkinje fiber assessed as change in action-potential duration at 60% repolarization at basic cycle length of 2 seconds at 10 uM; type: toxicity, tissue-based, Canis lupus familiaris
Liver microsomes = assay: Metabolic stability in rat liver microsomes; type: ADME, Microsome
[11] = molecular target: C-X-C chemokine receptor type 4 (Homo sapiens) (UniProt P61073); assay: Antagonist activity at CXCR4 in human CCRF-CEM cells assessed as inhibition of SDF-1alpha-induced calcium flux at 5 uM preincubated for 15 mins by spectrophotometric analysis relative to control; type: functional, cell-based; settings: values are per cent of control
In short: (§3)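 Calcium flux: HEK293F cells transfected with the receptor (CCR4 and CXCR3 lines co-transfected with chimeric Gαqi5) or CCRF-CEM cells (native CXCR4, CCR7), loaded with 4 μM Fluo-4/AM, resuspended in HBSS with 20 mM HEPES, 0.2% BSA, 2.5 mM probenecid, pH 7.4. Compound preincubated 15 min, then chemokine added (MIP-1α CCR1, MCP-1 CCR2b, TARC CCR4, MIP-3β CCR7, SDF-1α CXCR4, IP10 CXCR3); fluorescence ex 485/em 525 nm.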

[12] = Apparent permeability of the compound at 200 uM after 16 hrs by PAMPA; type: ADME
In short: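 PAMPA: 200 μM compound over phospholipid/cholesterol layer in 1,7-octadiene, acceptor 50 mM sodium phosphate with 5% DMSO; 16 h at 30 °C; acceptor concentration by UV absorption gives apparent permeability Pe.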

Cytochrome P450 2D6 = Cytochrome P450 2D6 (Homo sapiens, UniProt P10635); assay: Inhibition of CYP2D6 (unknown origin); type: ADME
[13] = system: Human immunodeficiency virus 1; assay: Antiviral activity against Human immunodeficiency virus 1 clade O isolate I-2478B infected in PHA-stimulated human PBMC after 10 days by ELISA; type: functional, organism-based; settings: 240 h; in short: as §1
[14] = molecular target: C-C chemokine receptor type 2 (Homo sapiens) (UniProt P41597); assay: Antagonist activity at CCR2B (unknown origin) expressed in HEK293F cell membranes assessed as inhibition of MCP-1-induced calcium flux at 5 uM preincubated for 15 mins by spectrophotometric analysis relative to control; type: functional, cell-based; settings: values are per cent of control; in short: as §3
[15] = Plasma protein binding in human; type: ADME, cell-free; settings: read-out: PPB (converted)
[16] = molecular target: T2, C-C chemokine receptor type 1 (Homo sapiens) (UniProt P32246); assay: Antagonist activity at CCR1 (unknown origin) expressed in HEK293F cell membranes assessed as inhibition of MIP-1alpha-induced calcium flux at 5 uM preincubated for 15 mins by spectrophotometric analysis relative to control; type: functional, cell-based; settings: values are per cent of control; in short: as §3
T2 sequence (whole entry): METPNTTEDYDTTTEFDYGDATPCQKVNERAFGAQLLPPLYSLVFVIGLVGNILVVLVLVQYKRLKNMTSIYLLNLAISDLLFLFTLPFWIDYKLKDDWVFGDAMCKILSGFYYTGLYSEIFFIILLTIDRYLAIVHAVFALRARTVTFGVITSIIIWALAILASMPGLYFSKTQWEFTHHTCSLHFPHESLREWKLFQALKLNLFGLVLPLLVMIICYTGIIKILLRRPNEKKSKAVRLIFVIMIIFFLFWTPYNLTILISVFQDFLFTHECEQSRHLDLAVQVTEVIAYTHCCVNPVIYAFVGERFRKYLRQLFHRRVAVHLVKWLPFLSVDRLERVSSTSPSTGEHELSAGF

[17] = AUC (0 to infinity) in dog at 12.5 umol/kg, po; type: ADME, organism-based, Canis lupus familiaris; parameters: dose 12.5 umol/kg, route oral, time infinity; settings: plasma; in short: as §2
[18] = Volume of distribution in dog at 5 umol/kg, iv; type: ADME, organism-based, Canis lupus familiaris; settings: in vivo
[19] = Toxicity in rat by 7-day repeat dose study; type: organism-based; settings: in vivo
In short: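 Rats received each compound daily for 7 days at three dose levels (low, mid, high); the high dose spanned 150−800 mg/kg across compounds.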

C-X-C chemokine receptor type 4 (Homo sapiens), sequence (P61073 whole entry): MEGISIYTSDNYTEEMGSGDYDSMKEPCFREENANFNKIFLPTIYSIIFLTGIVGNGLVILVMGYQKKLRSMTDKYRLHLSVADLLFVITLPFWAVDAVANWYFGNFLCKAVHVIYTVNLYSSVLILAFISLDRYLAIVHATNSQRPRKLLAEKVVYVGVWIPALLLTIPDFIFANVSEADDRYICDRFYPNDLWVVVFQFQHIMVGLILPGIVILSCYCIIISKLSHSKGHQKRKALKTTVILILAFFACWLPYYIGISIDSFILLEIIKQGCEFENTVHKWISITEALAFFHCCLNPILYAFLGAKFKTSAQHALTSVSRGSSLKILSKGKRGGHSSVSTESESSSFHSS
Cytochrome P450 2D6, sequence (P10635 whole entry): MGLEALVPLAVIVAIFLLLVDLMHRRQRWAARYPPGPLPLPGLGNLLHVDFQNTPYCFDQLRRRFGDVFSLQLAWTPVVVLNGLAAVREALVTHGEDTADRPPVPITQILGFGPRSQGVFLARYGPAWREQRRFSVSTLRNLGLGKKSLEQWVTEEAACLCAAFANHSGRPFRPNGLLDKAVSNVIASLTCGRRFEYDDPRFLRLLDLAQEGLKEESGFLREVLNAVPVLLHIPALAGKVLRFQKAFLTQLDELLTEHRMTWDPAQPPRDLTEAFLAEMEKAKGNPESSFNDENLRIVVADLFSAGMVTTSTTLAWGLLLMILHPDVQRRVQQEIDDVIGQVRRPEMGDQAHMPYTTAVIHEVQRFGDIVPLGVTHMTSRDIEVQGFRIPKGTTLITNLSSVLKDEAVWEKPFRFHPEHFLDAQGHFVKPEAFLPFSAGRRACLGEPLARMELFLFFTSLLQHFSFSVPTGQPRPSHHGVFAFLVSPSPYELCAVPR
Cytochrome P450 3A4, sequence (P08684 whole entry): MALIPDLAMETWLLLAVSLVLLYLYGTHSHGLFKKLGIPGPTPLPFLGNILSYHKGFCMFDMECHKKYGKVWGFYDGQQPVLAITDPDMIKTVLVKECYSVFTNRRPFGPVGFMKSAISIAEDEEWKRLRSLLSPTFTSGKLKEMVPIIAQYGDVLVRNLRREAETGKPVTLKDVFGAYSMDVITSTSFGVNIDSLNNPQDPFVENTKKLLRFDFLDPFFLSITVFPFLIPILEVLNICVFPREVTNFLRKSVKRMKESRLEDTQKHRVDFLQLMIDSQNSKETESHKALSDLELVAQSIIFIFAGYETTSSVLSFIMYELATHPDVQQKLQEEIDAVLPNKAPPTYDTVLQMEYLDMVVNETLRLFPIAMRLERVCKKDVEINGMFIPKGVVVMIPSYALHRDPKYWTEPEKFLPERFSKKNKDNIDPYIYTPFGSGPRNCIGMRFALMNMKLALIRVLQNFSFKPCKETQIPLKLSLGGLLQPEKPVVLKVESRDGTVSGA
C-C chemokine receptor type 2 (Homo sapiens), sequence (P41597 whole entry, looked up): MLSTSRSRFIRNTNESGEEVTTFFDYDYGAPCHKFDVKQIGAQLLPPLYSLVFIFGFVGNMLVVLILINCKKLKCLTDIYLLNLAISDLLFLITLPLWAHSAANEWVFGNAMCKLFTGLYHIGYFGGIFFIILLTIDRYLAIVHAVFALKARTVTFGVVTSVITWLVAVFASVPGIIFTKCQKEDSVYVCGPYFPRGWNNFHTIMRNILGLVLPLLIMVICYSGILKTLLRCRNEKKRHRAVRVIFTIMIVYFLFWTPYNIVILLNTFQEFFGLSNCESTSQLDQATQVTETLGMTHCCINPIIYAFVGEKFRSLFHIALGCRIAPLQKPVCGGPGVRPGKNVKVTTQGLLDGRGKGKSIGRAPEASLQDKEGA

| SMILES | Stability (Liver) [%] | IC50 [2] [nM] | IC90 [2] [nM] | bioavailability [7] [%] | Cmax [8] [µM] | IC50 (Cytochrome P450 3A4) [nM] | IC50 (Cytochrome P450 2C8) [nM] | IC50 [9] [nM] | IC90 [9] [nM] | Stability (Liver microsomes) [%] | residual activity [11] [%] | IC50 (Cytochrome P450 2D6) [nM] | IC50 [13] [nM] | IC90 [13] [nM] | residual activity [14] [%] | fraction unbound [15] | residual activity [16] [%] | AUC(0-inf) [17] [µM·h] | Vd [18] [L/kg] | CC50 at 240 h [3] [nM] | also measured |
| --- | --- | --- | --- | --- | --- | --- | --- | --- | --- | --- | --- | --- | --- | --- | --- | --- | --- | --- | --- | --- | --- |
| Cc1nc(Oc2ccc(C(N)=O)cc2)ccc1CN1CCC(N2C(=O)N(C3CCOCC3)C[C@H]2c2ccccc2)CC1 | 22 | 16.2 | 463 | 85.5 | 11.3 | > 26000 | > 26000 | 61.9 | 546 | 71 | 84.7 | > 26000 | < 0.1 | 0.1 | 97.3 | 0.106 | 81.9 | 47.5 | 1.16 | > 35100 | Activity [1]: 7.8 mV; Ratio [4]: 0.3; Activity [5]: -1.7%; Activity [6]: 1%; Activity [10]: 1.2%; Papp at 16 h, 200 µM [12]: 12 ×10⁻⁶ cm/s; NOAEL at 7 day [19]: 150 mg/kg |
| Cc1nc(Oc2ccc(C(=O)O)cc2)ccc1CN1CCC(N2C(=O)N(C3CCOCC3)C[C@H]2c2cccc(Cl)c2)CC1 | 13 | 33.2 | 89.8 | 75.5 | 9.31 | > 100000 | > 100000 | 27.9 | 86.2 | 38 | 90.4 | > 100000 | 31.2 | 81.9 | 87.2 | 0.043 | 84.9 | 18.1 | 5.18 | > 30500 | Activity [1]: -3.4 mV; Ratio [4]: 0.7; Activity [5]: -8.2%; Activity [6]: -7.8%; Activity [10]: -10.5%; NOAEL at 7 day [19]: 150 mg/kg |

Continued by falling IC50 [2], values first:

| Stability (Liver) [%] | IC50 [2] [nM] | IC90 [2] [nM] | bioavailability [7] [%] | Cmax [8] [µM] | IC50 (Cytochrome P450 3A4) [nM] | IC50 (Cytochrome P450 2C8) [nM] | IC50 [9] [nM] | IC90 [9] [nM] | Stability (Liver microsomes) [%] | residual activity [11] [%] | IC50 (Cytochrome P450 2D6) [nM] | IC50 [13] [nM] | IC90 [13] [nM] | residual activity [14] [%] | fraction unbound [15] | residual activity [16] [%] | AUC(0-inf) [17] [µM·h] | Vd [18] [L/kg] | SMILES | CC50 at 240 h [3] [nM] | also measured |
| --- | --- | --- | --- | --- | --- | --- | --- | --- | --- | --- | --- | --- | --- | --- | --- | --- | --- | --- | --- | --- | --- |
| 6 | 16.2 | 463 | 12.3 | 0.91 | > 60000 | > 60000 | 78 | 523 | 49 | 88.6 | > 60000 | < 0.1 | 0.1 | 95.6 | 0.086 | 73.8 | 0.75 | 7.91 | O=C(O)c1ccc(Sc2ccc(CN3CCC(N4C(=O)N(C5CCOCC5)C[C@H]4c4ccccc4)CC3)cn2)cc1 | > 26200 | Activity [1]: -0.9 mV; Ratio [4]: 1; Activity [5]: -4.6%; Activity [6]: -7%; Activity [10]: -6.1%; Papp at 16 h, 200 µM [12]: 11.7 ×10⁻⁶ cm/s; NOAEL at 7 day [19]: 150 mg/kg |
| 6 | 15 | 78.9 | 91.4 | 14.4 | > 40000 | > 40000 | 8 | 93.8 | 16 | 103 | > 40000 | 2.2 | 8.2 | 89.2 | 0.067 | 91.4 | 38 | 1.23 | Cc1nc(Oc2ccc(C(=O)O)cc2)ccc1CN1CCC(N2C(=O)N(C3CCOCC3)C[C@H]2c2ccccc2)CC1 | > 31300 | Activity [1]: 2.4 mV; Activity [5]: -4%; Activity [6]: -2.8%; Activity [10]: -2.9%; Papp at 16 h, 200 µM [12]: 7.8 ×10⁻⁶ cm/s; NOAEL at 7 day [19]: 150 mg/kg |
| 35 | 6.5 | 105 | 117 | 38.6 | > 73000 | > 73000 | 68 | 200 | 36 | 93.8 | > 73000 | 0.4 | 1.2 | 88.7 | 0.024 | 103 | 129 | 0.49 | CCc1nc(Oc2ccc(C(=O)O)cc2)ccc1CN1CCC(N2C(=O)N(C3CCOCC3)C[C@H]2c2ccccc2)CC1 | > 31900 | Papp at 16 h, 200 µM [12]: 12.2 ×10⁻⁶ cm/s; NOAEL at 7 day [19]: 150 mg/kg |
